Data published in ChEMBL document CHEMBL3992536, “Discovery of a Novel Series of Orally Bioavailable and CNS Penetrant Glucagon-like Peptide-1 Receptor (GLP-1R) Noncompetitive Antagonists Based on a 1,3-Disubstituted-7-aryl-5,5-bis(trifluoromethyl)-5,8-dihydropyrimido[4,5-d]pyrimidine-2,4(1H,3H)-dione Core” (J Med Chem, 2017).
Active and inactive are the calls of the source. The calls are words filed in the database; no cut-off is given here.

Experiments:
[1] = biological target: T1, Glucagon-like peptide 1 receptor (Homo sapiens, UniProt P43220); experiment: Antagonist activity at human GLP-1R expressed in TREx293 cells co-expressing cAMP sensitive luciferase assessed as inhibition of GLP1 (7 to 36 residues) amide-induced cAMP accumulation after 90 mins by GloSensor cAMP assay; type: functional, cell-based
How it was run: (§1)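 GloSensor cAMP luminescence read-out in TREx293 HEK cells expressing GLP-1R. IC50 and pIC50 come from the concentration–response curves. n = 3, reported as average ± SEM.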

[2] = biological target: T1, Glucagon-like peptide 1 receptor; experiment: Antagonist activity at human GLP-1R expressed in TREx293 cells co-expressing cAMP sensitive luciferase assessed as inhibition of exendin-4-induced cAMP accumulation after 90 mins by GloSensor cAMP assay; type: functional, cell-based; how it was run: as §1
[3] = biological target: T1, Glucagon-like peptide 1 receptor; experiment: Antagonist activity at human GLP-1R expressed in TREx293 cells co-expressing cAMP sensitive luciferase assessed as inhibition of GLP1 (7 to 36 residues) amide-induced cAMP accumulation after 90 mins by GloSensor cAMP assay relative to GLP-1; type: functional, cell-based
How it was run: (§2)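 TREx293 HEK cells expressing GLP-1R, GloSensor cAMP read-out. The minimum response is expressed as % of the GLP-1 response (GLP-1 min). n = 3, average ± SEM.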

[4] = biological target: T1, Glucagon-like peptide 1 receptor; experiment: Antagonist activity at human GLP-1R expressed in TREx293 cells co-expressing cAMP sensitive luciferase assessed as inhibition of exendin-4-induced cAMP accumulation after 90 mins by GloSensor cAMP assay relative to GLP-1; type: functional, cell-based; how it was run: as §2
[5] = Plasma clearance in Sprague-Dawley rat at 1 mg/kg, iv or 3 mg/kg via oral gavage by LC-MS/MS analysis; type: ADME, organism-based
How it was run: (§3)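 Rat PK study with dosing at 1 mg/kg iv and 3 mg/kg po. The study reports plasma clearance (mL min⁻¹ kg⁻¹), t1/2 (min), Vss (L/kg) and oral bioavailability F (%).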

[6] = Half life in Sprague-Dawley rat at 1 mg/kg, iv or 3 mg/kg via oral gavage by LC-MS/MS analysis; type: ADME, organism-based; details: in vivo; how it was run: as §3
[7] = Volume of distribution at steady state in Sprague-Dawley rat at 1 mg/kg, iv or 3 mg/kg via oral gavage by LC-MS/MS analysis; type: ADME, organism-based; details: in vivo, read-out: Vdss; how it was run: as §3
[8] = Oral bioavailability in Sprague-Dawley rat at 3 mg/kg via gavage by LC-MS/MS analysis; type: ADME, organism-based; details: in vivo; how it was run: as §3
Glucagon receptor = Glucagon receptor (Homo sapiens, UniProt P47871); experiment: Antagonist activity at glucagon receptor (unknown origin)
Cytochrome P450 1A2 = biological target: T2, Cytochrome P450 1A2 (Homo sapiens, UniProt P05177); experiment: Inhibition of CYP1A2 in human liver microsomes using phenacetin as substrate preincubated for 15 mins followed by NADPH addition measured after 8 mins by LC-MS/MS analysis; type: ADME
T2 sequence (P05177 whole entry): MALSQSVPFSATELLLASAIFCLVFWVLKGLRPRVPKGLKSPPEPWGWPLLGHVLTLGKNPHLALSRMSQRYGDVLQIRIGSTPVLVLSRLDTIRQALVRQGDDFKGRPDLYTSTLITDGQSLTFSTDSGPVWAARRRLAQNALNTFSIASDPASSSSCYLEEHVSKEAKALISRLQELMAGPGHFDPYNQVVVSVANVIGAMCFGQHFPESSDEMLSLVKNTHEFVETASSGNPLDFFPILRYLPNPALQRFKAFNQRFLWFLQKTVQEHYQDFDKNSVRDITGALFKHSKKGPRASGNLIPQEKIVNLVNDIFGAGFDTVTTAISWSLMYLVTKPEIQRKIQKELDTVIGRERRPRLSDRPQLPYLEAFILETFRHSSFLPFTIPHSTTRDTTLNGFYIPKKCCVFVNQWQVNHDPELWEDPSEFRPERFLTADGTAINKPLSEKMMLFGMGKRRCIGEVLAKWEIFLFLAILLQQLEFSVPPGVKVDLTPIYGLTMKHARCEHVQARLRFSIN

Cytochrome P450 2C9 = Cytochrome P450 2C9 (Homo sapiens, UniProt P11712); experiment: Inhibition of CYP2C9 in human liver microsomes using diclofenac as substrate preincubated for 15 mins followed by NADPH addition measured after 8 mins by LC-MS/MS analysis; type: ADME
Cytochrome P450 3A4 = Cytochrome P450 3A4 (Homo sapiens, UniProt P08684); experiment: Inhibition of CYP3A4 in human liver microsomes using midazolam as substrate preincubated for 15 mins followed by NADPH addition measured after 8 mins by LC-MS/MS analysis; type: ADME
Cytochrome P450 2D6 = Cytochrome P450 2D6 (Homo sapiens, UniProt P10635); experiment: Inhibition of CYP2D6 in human liver microsomes using dextromethorphan as substrate preincubated for 15 mins followed by NADPH addition measured after 8 mins by LC-MS/MS analysis; type: ADME
[9] = Fraction unbound in rat plasma at 5 uM after 4 hrs by LC-MS/MS based equilibrium dialysis method; type: ADME, cell-free
[10] = Fraction unbound in human plasma at 5 uM after 4 hrs by LC-MS/MS based equilibrium dialysis method; type: ADME, cell-free
[11] = Drug uptake in Sprague-Dawley rat plasma at 3 mg/kg via oral gavage after 1 hr by LC-MS/MS analysis; type: ADME, organism-based
How it was run: (§4)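 Rat distribution study: single 3 mg/kg oral dose. Plasma (ng/mL) and brain concentrations are measured at 1 h, and brain/plasma Kp is calculated from them.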

[12] = Drug uptake in Sprague-Dawley rat brain at 3 mg/kg via oral gavage after 1 hr by LC-MS/MS analysis; type: ADME, organism-based; details: read-out: Drug uptake; how it was run: as §4
[13] = Ratio of drug level in Sprague-Dawley rat brain to plasma at 3 mg/kg via oral gavage after 1 hr by LC-MS/MS analysis; type: ADME, organism-based; how it was run: as §4
[14] = biological target: T1, Glucagon-like peptide 1 receptor; experiment: Non-competitive antagonism/negative allosteric modulation of human GLP-1R expressed in TREx293 cells co-expressing cAMP sensitive luciferase assessed as inhibition of fixed concentration of GLP1 (7 to 36 residues) amide-induced cAMP accumulation by measuring decrease in GLP-1 maximum response at 0.3 to 10 uM after 90 mins by GloSensor cAMP assay; type: functional, cell-based
How it was run: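 A full GLP-1 (7−36) amide concentration–response curve is run in GLP-1R TREx293 HEK cells with GloSensor cAMP detection. It is repeated in the presence of increasing fixed concentrations of antagonist, and the decrease in the GLP-1 maximal response is followed. n = 3.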

[15] = biological target: T3, Glucagon-like peptide 1 receptor (Mus musculus) (UniProt O35659); experiment: Antagonist activity at GLP-1R in C57BL/6J mouse primary islets assessed as inhibition of exendin-4-induced increase in glucose-stimulated insulin secretion at 1 uM after 60 mins by radio-immunoassay
T3 sequence (whole entry): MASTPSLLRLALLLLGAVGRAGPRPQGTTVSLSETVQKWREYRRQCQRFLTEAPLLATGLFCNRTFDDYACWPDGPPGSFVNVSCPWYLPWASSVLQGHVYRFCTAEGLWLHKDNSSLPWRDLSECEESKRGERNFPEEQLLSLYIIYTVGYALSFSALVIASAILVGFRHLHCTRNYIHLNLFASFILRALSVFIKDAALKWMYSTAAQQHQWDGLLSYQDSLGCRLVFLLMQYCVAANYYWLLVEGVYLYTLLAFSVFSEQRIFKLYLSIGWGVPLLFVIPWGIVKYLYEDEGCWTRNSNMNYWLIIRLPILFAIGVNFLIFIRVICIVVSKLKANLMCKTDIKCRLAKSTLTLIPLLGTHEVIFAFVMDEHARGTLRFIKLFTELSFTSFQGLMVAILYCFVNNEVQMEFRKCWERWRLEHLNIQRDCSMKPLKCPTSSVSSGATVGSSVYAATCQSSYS

Rattus norvegicus [16] = experiment: Decrease in blood insulin level in Sprague-Dawley rat at 10 mg/kg, po pretreated for 30 mins followed by glucose challenge measured up to 150 mins by oral glucose tolerance test; type: functional, organism-based
How it was run: (§5)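 OGTT in male Sprague-Dawley rats with surgically implanted carotid cannulae, randomized to compound (10 mg/kg po) or vehicle. Dosing is 30 min before a 2 g/kg glucose gavage at time 0. Carotid blood is sampled at intervals for whole blood glucose and insulin.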

Rattus norvegicus [17] = experiment: Increase in blood glucose level in Sprague-Dawley rat at 10 mg/kg, po pretreated for 30 mins followed by glucose challenge measured up to 150 mins by oral glucose tolerance test; type: functional, organism-based; how it was run: as §5
[18] = biological target: T1, Glucagon-like peptide 1 receptor; experiment: Antagonist activity at GLP-1R (unknown origin)

Chain of Glucagon receptor (P47871 whole entry): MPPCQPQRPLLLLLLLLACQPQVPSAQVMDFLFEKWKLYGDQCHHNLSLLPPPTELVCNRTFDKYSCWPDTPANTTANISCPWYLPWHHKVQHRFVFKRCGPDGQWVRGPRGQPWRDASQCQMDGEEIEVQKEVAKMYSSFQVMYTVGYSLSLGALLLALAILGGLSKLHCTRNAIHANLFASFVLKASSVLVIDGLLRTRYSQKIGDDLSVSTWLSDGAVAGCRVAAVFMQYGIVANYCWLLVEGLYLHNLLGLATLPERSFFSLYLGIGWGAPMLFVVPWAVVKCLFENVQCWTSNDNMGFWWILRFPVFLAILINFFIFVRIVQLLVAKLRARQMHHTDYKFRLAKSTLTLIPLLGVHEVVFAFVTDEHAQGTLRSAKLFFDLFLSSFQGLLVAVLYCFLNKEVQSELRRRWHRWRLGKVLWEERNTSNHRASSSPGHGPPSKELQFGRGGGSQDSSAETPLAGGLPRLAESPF
Chain of Cytochrome P450 3A4 (P08684 whole entry): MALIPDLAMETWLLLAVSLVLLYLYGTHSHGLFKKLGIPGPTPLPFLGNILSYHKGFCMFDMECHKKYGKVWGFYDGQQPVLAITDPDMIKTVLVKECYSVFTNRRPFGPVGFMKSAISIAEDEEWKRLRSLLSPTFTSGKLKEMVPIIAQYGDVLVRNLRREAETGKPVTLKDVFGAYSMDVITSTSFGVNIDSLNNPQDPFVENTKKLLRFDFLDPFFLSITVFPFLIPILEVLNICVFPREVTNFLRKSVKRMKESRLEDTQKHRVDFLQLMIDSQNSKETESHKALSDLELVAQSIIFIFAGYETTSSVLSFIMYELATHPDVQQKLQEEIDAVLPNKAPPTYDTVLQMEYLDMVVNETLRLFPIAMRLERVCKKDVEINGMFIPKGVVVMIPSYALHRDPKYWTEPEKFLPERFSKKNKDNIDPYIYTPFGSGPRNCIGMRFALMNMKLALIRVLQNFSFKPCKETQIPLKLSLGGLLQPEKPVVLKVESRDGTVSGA
Chain of Cytochrome P450 2C9 (P11712 whole entry): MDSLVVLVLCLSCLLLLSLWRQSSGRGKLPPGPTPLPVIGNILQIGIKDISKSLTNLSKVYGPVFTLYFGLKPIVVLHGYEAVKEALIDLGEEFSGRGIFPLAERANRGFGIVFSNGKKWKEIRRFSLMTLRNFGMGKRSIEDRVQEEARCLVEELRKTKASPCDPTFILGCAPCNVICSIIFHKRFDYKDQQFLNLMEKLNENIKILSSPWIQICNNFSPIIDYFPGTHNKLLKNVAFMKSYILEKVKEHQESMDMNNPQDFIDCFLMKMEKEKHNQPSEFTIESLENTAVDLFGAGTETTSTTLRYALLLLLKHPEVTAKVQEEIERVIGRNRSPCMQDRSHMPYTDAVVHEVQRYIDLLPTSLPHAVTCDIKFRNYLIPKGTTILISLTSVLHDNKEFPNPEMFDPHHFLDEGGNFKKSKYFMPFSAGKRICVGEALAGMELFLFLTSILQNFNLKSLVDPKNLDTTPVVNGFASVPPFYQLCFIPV
T1 sequence (P43220 whole entry, the tested form may be a part): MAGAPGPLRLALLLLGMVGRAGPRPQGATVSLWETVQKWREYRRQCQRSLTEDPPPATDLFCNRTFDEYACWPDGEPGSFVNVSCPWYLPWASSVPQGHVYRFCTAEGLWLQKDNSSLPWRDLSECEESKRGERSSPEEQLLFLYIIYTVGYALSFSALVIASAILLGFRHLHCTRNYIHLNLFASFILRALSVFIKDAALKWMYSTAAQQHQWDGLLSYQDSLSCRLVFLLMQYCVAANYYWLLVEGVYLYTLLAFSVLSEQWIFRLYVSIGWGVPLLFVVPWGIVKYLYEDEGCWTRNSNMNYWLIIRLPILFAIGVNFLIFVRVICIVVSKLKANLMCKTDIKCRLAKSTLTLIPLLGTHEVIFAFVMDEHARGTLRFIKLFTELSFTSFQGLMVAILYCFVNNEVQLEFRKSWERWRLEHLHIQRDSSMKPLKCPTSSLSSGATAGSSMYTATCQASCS
Chain of Cytochrome P450 2D6 (P10635 whole entry): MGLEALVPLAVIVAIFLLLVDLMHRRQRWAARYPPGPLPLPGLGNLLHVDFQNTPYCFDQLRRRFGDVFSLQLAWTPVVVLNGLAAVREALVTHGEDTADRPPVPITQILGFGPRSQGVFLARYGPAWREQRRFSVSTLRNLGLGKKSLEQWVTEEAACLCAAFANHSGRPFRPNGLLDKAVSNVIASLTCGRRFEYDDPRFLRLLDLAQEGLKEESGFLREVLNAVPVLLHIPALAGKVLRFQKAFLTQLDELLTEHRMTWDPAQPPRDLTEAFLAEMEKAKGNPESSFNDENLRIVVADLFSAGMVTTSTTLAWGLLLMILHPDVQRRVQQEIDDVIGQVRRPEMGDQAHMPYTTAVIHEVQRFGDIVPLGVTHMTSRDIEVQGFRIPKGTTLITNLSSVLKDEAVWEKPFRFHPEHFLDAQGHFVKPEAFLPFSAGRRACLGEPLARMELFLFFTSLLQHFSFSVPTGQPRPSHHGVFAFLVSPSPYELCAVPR

SMILES | IC50 [1] [µM] | IC50 [2] [µM] | Emin [3] [%] | Emin [4] [%] | clearance [5] [mL/min/kg] | half-life [6] [h] | Vd [7] [L/kg] | bioavailability [8] [%] | IC50 (Glucagon receptor) [µM] | IC50 (Cytochrome P450 1A2) [µM] | IC50 (Cytochrome P450 2C9) [µM] | IC50 (Cytochrome P450 3A4) [µM] | IC50 (Cytochrome P450 2D6) [µM] | fraction unbound at 4 h, 5 µM [9] | fraction unbound at 4 h, 5 µM [10] | concentration at 1 h [11] [ng/mL] | concentration at 1 h [12] [ng/g] | Kp at 1 h [13] | inhibition [14] | inhibition [15] | other results
COc1cccc(C2=NC(C(F)(F)F)(C(F)(F)F)c3c(n(-c4ccc(Cl)cc4)c(=O)[nH]c3=O)N2)c1 | 5.9 | 5.8 | 16.8 | 23.9 | 36.4 | 2.42 | 0.69 | 100 | > 30 | > 30 | 3.78 | 16.4 | 8.13 | 0.002 | 0.003 | 1140 | 37.1 | 0.03 |  |  | 
O=c1[nH]c(=O)n(Cc2ccccc2)c2c1C(C(F)(F)F)(C(F)(F)F)N=C(c1cccs1)N2 | 1.3 | 1.5 | 36.2 | 32 |  |  |  |  |  |  |  |  |  |  |  |  |  |  |  |  | 
COc1ccc2c(c1)N(c1ccccc1F)C(=O)[C@@]2(CCC(=O)O)NC(=O)c1cc2ccccc2cn1 |  |  |  |  |  |  |  |  |  |  |  |  |  |  |  |  |  |  |  |  | IC50 [18]: 21 µM

Now from value to molecule, other results behind:

IC50 [1] [µM] | IC50 [2] [µM] | Emin [3] [%] | Emin [4] [%] | clearance [5] [mL/min/kg] | half-life [6] [h] | Vd [7] [L/kg] | bioavailability [8] [%] | IC50 (Glucagon receptor) [µM] | IC50 (Cytochrome P450 1A2) [µM] | IC50 (Cytochrome P450 2C9) [µM] | IC50 (Cytochrome P450 3A4) [µM] | IC50 (Cytochrome P450 2D6) [µM] | fraction unbound at 4 h, 5 µM [9] | fraction unbound at 4 h, 5 µM [10] | concentration at 1 h [11] [ng/mL] | concentration at 1 h [12] [ng/g] | Kp at 1 h [13] | inhibition [14] | inhibition [15] | SMILES | other results
0.65 | 0.69 | 20.9 | 19.7 | 4.79 | 9.78 | 3.57 | 50 | > 30 | 4.01 | 0.41 | > 30 | > 30 | 0.011 | 0.007 | 45 | 65.1 | 1.45 | Dose-dependent effect | Active | Cn1c2c(c(=O)n(C)c1=O)C(C(F)(F)F)(C(F)(F)F)NC(c1ccc(Cl)cc1)=N2 | Activity (Rattus norvegicus [16]): Active; Activity (Rattus norvegicus [17]): Active
0.61 | 0.69 | 16.4 | 15.5 | 3.64 | 0.7 | 0.22 |  | > 30 | 25 | 0.47 | > 30 | 21.2 | 0.005 | 0.005 | 76.7 | 2.4 | 0.02 | Dose-dependent effect | Active | Cn1c2c(c(=O)n(C)c1=O)C(C(F)(F)F)(C(F)(F)F)N=C(c1cccc([N+](=O)[O-])c1)N2 | 
7.2 | 7.2 | 22.7 | 26.4 |  |  |  |  |  |  |  |  |  |  |  |  |  |  |  |  | COc1cccc(C2=NC(C(F)(F)F)(C(F)(F)F)c3c(n(CC(C)C)c(=O)[nH]c3=O)N2)c1 | 
